Values after ≈ are worked out from the molar mass of the structure shown.
Legend:
[1] = molecular target: Phosphatidylinositol 4,5-bisphosphate 3-kinase catalytic subunit alpha isoform (Homo sapiens, UniProt P42336); experiment: Inhibition of PI3Kalpha
[2] = molecular target: Phosphatidylinositol 4,5-bisphosphate 3-kinase catalytic subunit beta isoform (Homo sapiens, UniProt P42338); experiment: Inhibition of PI3Kbeta
[3] = molecular target: T1, Phosphatidylinositol 4,5-bisphosphate 3-kinase catalytic subunit delta isoform (Homo sapiens, UniProt O00329); experiment: Inhibition of PI3Kdelta
T1 sequence (O00329 whole entry): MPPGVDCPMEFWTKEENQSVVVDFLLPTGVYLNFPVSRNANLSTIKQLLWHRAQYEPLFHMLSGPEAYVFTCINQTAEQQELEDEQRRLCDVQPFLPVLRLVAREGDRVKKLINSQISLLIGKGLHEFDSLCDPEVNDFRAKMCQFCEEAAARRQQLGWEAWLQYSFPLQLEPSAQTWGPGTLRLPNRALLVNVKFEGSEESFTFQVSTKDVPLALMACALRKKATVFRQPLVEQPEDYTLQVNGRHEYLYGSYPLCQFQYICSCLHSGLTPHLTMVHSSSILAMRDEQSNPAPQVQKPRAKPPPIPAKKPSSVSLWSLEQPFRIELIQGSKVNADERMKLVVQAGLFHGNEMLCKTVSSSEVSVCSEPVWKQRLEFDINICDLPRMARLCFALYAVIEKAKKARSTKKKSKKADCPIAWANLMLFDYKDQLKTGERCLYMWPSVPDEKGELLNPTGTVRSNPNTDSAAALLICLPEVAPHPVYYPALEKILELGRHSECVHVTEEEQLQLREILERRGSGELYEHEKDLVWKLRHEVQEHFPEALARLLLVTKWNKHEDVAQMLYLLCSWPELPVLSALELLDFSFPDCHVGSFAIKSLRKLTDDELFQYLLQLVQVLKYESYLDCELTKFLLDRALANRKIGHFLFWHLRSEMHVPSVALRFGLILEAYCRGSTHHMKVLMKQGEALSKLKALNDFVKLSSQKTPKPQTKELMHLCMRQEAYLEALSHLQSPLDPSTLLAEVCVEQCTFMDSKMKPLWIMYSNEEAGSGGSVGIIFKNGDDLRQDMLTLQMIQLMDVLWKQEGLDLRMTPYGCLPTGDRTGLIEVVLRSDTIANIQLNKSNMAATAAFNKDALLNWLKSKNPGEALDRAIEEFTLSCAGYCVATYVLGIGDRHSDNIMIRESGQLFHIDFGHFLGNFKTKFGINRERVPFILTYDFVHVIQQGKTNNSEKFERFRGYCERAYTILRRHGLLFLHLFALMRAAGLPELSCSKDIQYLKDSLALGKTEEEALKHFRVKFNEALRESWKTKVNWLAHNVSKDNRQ

[4] = molecular target: Phosphatidylinositol 4,5-bisphosphate 3-kinase catalytic subunit gamma isoform (Homo sapiens, UniProt P48736); experiment: Inhibition of PI3Kgamma
[5] = Inhibition of Akt phosphorylation at S473 in PTEN deficient human PC3 cells; format: cell-based; settings: PC-3
[6] = Equilibrium solubility of the compound in phosphate buffer at pH 7.4 after 16 hrs by HPLC analysis; format: physicochemical
[7] = Apparent permeability across human Caco2/TC7 cells; format: ADME, cell-based; settings: Caco-2
Procedure, shortened: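 Caco-2 TC7 clone monolayers; transport measured in both apical-to-basolateral and basolateral-to-apical directions, giving Papp (nm/s) and an efflux ratio.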

[8] = Drug metabolism in mouse liver microsomes after 20 mins; format: ADME, Microsome; settings: read-out: Drug metabolism
Procedure, shortened: (§1)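 Liver microsomes (human or mouse) incubated with compound for 20 min; %lability reported as % of compound metabolized.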

[9] = Drug metabolism in human liver microsomes after 20 mins; format: ADME, Microsome; settings: read-out: Drug metabolism; procedure, shortened: as §1
Cytochrome P450 3A4 = Cytochrome P450 3A4 (Homo sapiens, UniProt P08684); experiment: Inhibition of human recombinant CYP3A4; format: ADME
[10] = Efflux ratio of permeability […] in human Caco2/TC7 cells; format: ADME, cell-based
Procedure, shortened: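 Caco-2 TC7 clone cells grown as a monolayer; compound transport measured in both directions, apical to basolateral (A–B) and basolateral to apical (B–A); apparent permeability (Papp) read out, and efflux ratio derived from the two directional measurements.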

Phosphatidylinositol 4,5-bisphosphate 3-kinase catalytic subunit beta isoform, sequence (P42338 whole entry, canonical isoform): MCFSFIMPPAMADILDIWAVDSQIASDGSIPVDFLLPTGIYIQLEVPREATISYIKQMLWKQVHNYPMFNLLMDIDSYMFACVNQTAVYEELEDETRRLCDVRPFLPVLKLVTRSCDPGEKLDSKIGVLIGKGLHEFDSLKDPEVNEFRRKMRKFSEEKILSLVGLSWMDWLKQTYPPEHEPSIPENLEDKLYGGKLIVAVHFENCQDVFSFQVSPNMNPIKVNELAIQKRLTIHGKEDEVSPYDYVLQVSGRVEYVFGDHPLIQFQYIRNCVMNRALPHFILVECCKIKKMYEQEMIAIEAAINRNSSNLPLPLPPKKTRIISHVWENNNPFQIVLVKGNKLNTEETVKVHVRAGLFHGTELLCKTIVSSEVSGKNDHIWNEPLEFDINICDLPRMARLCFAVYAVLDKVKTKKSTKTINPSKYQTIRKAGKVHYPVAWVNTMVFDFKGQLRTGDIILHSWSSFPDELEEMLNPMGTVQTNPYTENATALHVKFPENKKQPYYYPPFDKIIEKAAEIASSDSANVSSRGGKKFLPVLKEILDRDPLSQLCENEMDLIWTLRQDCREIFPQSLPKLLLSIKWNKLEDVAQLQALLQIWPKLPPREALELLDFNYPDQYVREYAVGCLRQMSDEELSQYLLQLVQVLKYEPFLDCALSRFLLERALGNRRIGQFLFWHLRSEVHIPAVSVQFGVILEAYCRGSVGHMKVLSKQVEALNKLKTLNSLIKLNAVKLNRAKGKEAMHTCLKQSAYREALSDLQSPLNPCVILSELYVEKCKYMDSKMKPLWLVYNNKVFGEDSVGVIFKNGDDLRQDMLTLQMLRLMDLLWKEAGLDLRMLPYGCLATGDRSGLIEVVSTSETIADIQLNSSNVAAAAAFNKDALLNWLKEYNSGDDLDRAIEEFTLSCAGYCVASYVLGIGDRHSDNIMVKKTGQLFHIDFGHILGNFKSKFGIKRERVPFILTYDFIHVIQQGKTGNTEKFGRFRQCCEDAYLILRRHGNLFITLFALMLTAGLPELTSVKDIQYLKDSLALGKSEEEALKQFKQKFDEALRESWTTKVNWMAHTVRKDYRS
Cytochrome P450 3A4, sequence (P08684 whole entry): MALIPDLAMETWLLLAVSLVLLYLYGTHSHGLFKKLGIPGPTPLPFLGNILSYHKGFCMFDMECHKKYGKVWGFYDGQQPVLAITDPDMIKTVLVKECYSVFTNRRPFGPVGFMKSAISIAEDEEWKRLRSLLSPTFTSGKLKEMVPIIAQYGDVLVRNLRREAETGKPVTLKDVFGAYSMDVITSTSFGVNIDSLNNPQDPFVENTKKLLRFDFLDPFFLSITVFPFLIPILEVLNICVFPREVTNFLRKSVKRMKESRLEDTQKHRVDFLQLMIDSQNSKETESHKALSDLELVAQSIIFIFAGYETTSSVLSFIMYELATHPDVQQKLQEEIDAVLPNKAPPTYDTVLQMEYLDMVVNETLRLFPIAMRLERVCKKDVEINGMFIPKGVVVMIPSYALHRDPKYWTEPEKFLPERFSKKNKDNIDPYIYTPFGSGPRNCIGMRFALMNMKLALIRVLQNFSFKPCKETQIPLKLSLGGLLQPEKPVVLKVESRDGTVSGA
Phosphatidylinositol 4,5-bisphosphate 3-kinase catalytic subunit alpha isoform, sequence (P42336 whole entry, canonical isoform): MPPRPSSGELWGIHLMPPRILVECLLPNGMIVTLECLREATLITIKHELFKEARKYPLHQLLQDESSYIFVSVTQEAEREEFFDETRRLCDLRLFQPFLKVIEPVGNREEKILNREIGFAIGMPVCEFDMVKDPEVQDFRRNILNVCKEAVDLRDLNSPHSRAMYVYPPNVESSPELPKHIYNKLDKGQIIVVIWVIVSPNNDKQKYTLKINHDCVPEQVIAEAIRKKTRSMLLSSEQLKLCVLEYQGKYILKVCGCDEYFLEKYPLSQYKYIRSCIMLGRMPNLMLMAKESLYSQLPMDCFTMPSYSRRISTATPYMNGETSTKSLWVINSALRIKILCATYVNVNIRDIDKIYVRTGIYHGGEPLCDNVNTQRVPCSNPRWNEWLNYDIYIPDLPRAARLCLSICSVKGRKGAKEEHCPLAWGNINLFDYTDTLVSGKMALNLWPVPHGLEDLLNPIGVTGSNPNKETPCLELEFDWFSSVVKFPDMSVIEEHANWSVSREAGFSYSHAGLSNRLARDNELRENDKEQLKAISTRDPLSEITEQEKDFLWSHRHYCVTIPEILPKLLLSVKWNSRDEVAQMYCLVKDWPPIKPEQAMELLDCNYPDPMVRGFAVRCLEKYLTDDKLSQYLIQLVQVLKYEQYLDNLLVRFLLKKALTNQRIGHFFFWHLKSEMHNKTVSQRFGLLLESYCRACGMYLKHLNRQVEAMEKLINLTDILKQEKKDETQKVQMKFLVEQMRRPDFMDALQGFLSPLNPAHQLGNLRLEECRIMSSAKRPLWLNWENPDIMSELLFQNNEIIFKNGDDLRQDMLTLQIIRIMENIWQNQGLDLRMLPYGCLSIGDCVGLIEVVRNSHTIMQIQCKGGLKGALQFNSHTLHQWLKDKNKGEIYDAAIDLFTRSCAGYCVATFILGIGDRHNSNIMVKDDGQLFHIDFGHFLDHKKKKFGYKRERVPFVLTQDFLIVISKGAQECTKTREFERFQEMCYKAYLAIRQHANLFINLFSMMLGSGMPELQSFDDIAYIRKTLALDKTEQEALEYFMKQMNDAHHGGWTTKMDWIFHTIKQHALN
Phosphatidylinositol 4,5-bisphosphate 3-kinase catalytic subunit gamma isoform, sequence (P48736 whole entry, canonical isoform): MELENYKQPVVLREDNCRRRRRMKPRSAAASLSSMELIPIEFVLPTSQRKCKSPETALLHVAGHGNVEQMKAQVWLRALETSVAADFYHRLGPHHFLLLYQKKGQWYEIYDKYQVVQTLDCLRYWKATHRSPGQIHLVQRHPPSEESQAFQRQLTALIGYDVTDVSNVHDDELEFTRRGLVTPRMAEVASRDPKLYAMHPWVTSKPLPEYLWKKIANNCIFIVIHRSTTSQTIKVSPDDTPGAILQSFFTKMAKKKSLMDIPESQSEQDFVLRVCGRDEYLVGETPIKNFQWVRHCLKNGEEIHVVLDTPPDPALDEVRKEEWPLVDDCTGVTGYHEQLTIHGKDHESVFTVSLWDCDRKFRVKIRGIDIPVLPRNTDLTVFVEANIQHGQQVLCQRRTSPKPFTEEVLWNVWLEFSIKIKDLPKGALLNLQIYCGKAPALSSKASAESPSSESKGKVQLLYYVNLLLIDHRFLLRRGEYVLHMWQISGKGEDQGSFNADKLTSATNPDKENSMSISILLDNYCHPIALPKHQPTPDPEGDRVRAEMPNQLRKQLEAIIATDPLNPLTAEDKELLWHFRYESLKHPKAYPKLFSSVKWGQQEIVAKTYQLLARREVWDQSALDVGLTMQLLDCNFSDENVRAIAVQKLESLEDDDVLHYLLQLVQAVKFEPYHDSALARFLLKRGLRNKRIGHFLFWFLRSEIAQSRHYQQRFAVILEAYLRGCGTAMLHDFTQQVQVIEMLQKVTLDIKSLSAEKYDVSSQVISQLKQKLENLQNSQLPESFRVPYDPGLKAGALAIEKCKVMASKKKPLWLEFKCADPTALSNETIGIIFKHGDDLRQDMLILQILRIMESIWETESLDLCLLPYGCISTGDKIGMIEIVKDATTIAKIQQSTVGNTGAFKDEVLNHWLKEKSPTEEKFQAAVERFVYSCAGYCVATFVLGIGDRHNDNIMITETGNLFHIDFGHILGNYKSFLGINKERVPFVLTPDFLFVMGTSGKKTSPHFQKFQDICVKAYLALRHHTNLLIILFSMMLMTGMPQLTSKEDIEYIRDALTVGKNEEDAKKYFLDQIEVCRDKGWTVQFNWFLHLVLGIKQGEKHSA

| Compound | IC50 [1] | IC50 [2] | IC50 [3] | IC50 [4] | IC50 [5] | solubility thermodynamic at 16 h [6] | Papp [7] | metabolised at 20 min [8] | metabolised at 20 min [9] | IC50 (Cytochrome P450 3A4) | Ratio [10] |
| --- | --- | --- | --- | --- | --- | --- | --- | --- | --- | --- | --- |
| O=C(Cc1nc(N2CCOCC2)cc(=O)[nH]1)Nc1ccc(F)c(Br)c1 | 4.14 µM | 26 nM | 297 nM | 6.61 µM | 38 nM | 5 µM (≈ 2.06 µg/mL) | 0.8 ×10⁻⁶ cm/s | 18% | 42% | > 40 µM |  |
| O=C(Cc1nc(N2CCOCC2)cc(=O)[nH]1)Nc1ccccc1F | > 10 µM | 142 nM | 2450 nM | > 10 µM | 349 nM |  |  |  |  |  |  |
| O=C(Cc1nc(N2CCOCC2)cc(=O)[nH]1)Nc1cccc(F)c1 | 6.22 µM | 81 nM | 1110 nM | > 10 µM | 74 nM |  |  | 21% | 55% |  |  |
| O=C(Cc1nc(N2CCOCC2)cc(=O)[nH]1)Nc1ccc(F)cc1 | 2.87 µM | 13 nM | 86 nM | > 10 µM | 31 nM | 45 µM (≈ 15 µg/mL) | 0.6 ×10⁻⁶ cm/s | 27% | 24% | > 40 µM |  |
| Cc1ccccc1NC(=O)Cc1nc(N2CCOCC2)cc(=O)[nH]1 | > 10 µM | 236 nM | 4270 nM | > 10 µM | 586 nM |  |  |  |  |  |  |
| Cc1cccc(NC(=O)Cc2nc(N3CCOCC3)cc(=O)[nH]2)c1 | 0.626 µM | 17 nM | 164 nM | 7.07 µM | 45 nM | 3 µM (≈ 0.985 µg/mL) | 1.4 ×10⁻⁶ cm/s | 54% | 80% |  |  |
| O=C(Cc1nc(N2CCOCC2)cc(=O)[nH]1)Nc1ccc(Cl)cc1 | 2.27 µM | 398 nM | 2780 nM | 5.09 µM | 1420 nM |  |  |  |  |  |  |
| O=C(Cc1nc(N2CCOCC2)cc(=O)[nH]1)Nc1cccc(Cl)c1 | 2.55 µM | 33 nM | 278 nM | > 10 µM | 100 nM | 9 µM (≈ 3.14 µg/mL) | 0.8 ×10⁻⁶ cm/s | 22% | 43% | > 40 µM |  |
| COc1cccc(NC(=O)Cc2nc(N3CCOCC3)cc(=O)[nH]2)c1 | 2.37 µM | 15 nM | 611 nM | > 10 µM | 47 nM | 38 µM (≈ 13.1 µg/mL) | 0.3 ×10⁻⁶ cm/s | 47% | 76% | > 40 µM |  |
| O=C(Cc1nc(N2CCOCC2)cc(=O)[nH]1)Nc1cccc(Br)c1 | 1.91 µM | 5 nM | 189 nM | > 10 µM | 10 nM | 6 µM (≈ 2.36 µg/mL) | 1.4 ×10⁻⁶ cm/s | 38% | 75% | > 40 µM | 26 |
| O=C(Cc1nc(N2CCOCC2)cc(=O)[nH]1)Nc1ccc(F)c(F)c1 | 3.84 µM | 53 nM | 135 nM | > 10 µM | 55 nM | 3 µM (≈ 1.05 µg/mL) | 0.8 ×10⁻⁶ cm/s | 11% | 25% |  |  |
| Cc1cc(NC(=O)Cc2nc(N3CCOCC3)cc(=O)[nH]2)ccc1F | 0.831 µM | 6 nM | 63 nM | 8.01 µM | 71 nM | 3 µM (≈ 1.04 µg/mL) | 0.6 ×10⁻⁶ cm/s | 60% | 91% | > 40 µM |  |
| O=C(Cc1nc(N2CCOCC2)cc(=O)[nH]1)Nc1ccc(F)c(Cl)c1 | 1.9 µM | 2 nM | 137 nM | 6.71 µM | 19 nM | 3 µM (≈ 1.1 µg/mL) | 0.8 ×10⁻⁶ cm/s | 14% | 40% |  |  |
| COc1cc(NC(=O)Cc2nc(N3CCOCC3)cc(=O)[nH]2)ccc1F | 3.46 µM | 3 nM | 148 nM | > 10 µM | 98 nM | 33 µM (≈ 12 µg/mL) | 0.2 ×10⁻⁶ cm/s | 28% | 71% | > 40 µM |  |
| COC(=O)c1cc(NC(=O)Cc2nc(N3CCOCC3)cc(=O)[nH]2)ccc1F | 8.14 µM | 175 nM | 4650 nM | > 10 µM | 1740 nM |  |  |  |  |  |  |
| O=C(Cc1nc(N2CCOCC2)cc(=O)[nH]1)Nc1ccc(F)c([N+](=O)[O-])c1 | 4.35 µM | 47 nM | 3360 nM | > 10 µM | 1260 nM |  |  |  |  |  |  |
| Cn1c(CC(=O)Nc2ccccc2)nc(N2CCOCC2)cc1=O | > 10 µM | 469 nM | 4290 nM | > 10 µM | 340 nM |  |  |  |  |  |  |
| Cn1c(CC(=O)Nc2ccc(F)cc2)nc(N2CCOCC2)cc1=O | > 10 µM | 244 nM | 1470 nM | > 10 µM | 110 nM |  |  |  |  |  |  |
| Cn1c(CC(=O)Nc2ccc(F)c(F)c2)nc(N2CCOCC2)cc1=O | 8.51 µM | 262 nM | 1770 nM | > 10 µM | 100 nM |  |  |  |  |  |  |
| Cn1c(CC(=O)Nc2ccc(F)c(Br)c2)nc(N2CCOCC2)cc1=O | 7.61 µM | 387 nM | 2210 nM | > 10 µM | 94 nM |  |  |  |  |  |  |
| COc1cc(NC(=O)Cc2nc(N3CCOCC3)cc(=O)n2C)ccc1F | > 10 µM | 104 nM | 2400 nM | > 10 µM | 100 nM |  |  |  |  |  |  |

From ChEMBL document CHEMBL2150988, “Preparation and optimization of new 4-(morpholin-4-yl)-(6-oxo-1,6-dihydropyrimidin-2-yl)amide derivatives as PI3Kβ inhibitors” (Bioorg Med Chem Lett, 2012)
